Experimental findings from ChEMBL document CHEMBL3085686, “New 7-methylguanine derivatives targeting the influenza polymerase PB2 cap-binding domain” (J Med Chem, 2013) are described below.

The nature of experiment [1]: Inhibition of influenza A virus biotinylated GST-His-tagged H3N2 RNA polymerase PB2 cap-binding domain interaction with EDA-m7GpppA by AlphaScreen assay.
Experiment [2] is described as follows: Inhibition of influenza A virus His-tagged H3N2 RNA polymerase PB2 cap-binding domain interaction with EDA-m7GpppA by AlphaScreen assay. The essentials:
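His-tagged H3N2 PB2 cap-binding domain binding a biotinylated cap analogue (Biotin-EDA-m7GpppA), read by AlphaScreen with Ni(II)-chelate beads at 7.5 µg/ml each. Compound was 11-point 1:1 serially diluted from 200 µM. Incubation at room temperature in subdued light. IC50 reported.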

Experiment [3] concerns Influenza A virus. Kind of experiment: Antiviral activity against Influenza A virus (A/Aichi/2/68(H3N2)) VR-547 infected in MDCK cells assessed as reduction in virus-induced cytopathic effect at 50 uM after 48 hrs by CellTiter-Glo assay. Format: functional, Influenza A virus (A/Aichi/2/1968(H3N2)). Details: scale not given: the % may be the effect or the level left. On the technique in general: Protection from cytopathic effect is a common read-out in antiviral testing.

Experiment [4] concerns Influenza A virus. In words: Binding affinity to influenza A virus H5N1 RNA polymerase PB2 cap-binding domain at 10 uM by biacore-based SPR analysis. The essentials: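 Purified H5N1 PB2 cap-binding domain amine-coupled to a CM7 chip at 30 µg/ml in 10 mM phosphate pH 6.5 with 5 mM m7GTP, giving about 7000 RU. Compound injected at 10 µM final (0.5% DMSO) in Tris/EDTA/NaCl/P20/1 mM DTT running buffer at 10 µL/min. Sensorgrams were double-referenced and DMSO-corrected.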

Experiment [5] in a line: Binding affinity to influenza A virus H5N1 RNA polymerase PB2 cap-binding domain by biacore-based SPR analysis. The essentials:
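H5N1 PB2-CBD was immobilised by amine coupling (30 µg/ml, with 5 mM m7GTP, pH 6.5; about 7000 RU). Analyte was run over 200 µM to 1 nM in Tris/EDTA/NaCl/P20/DTT buffer with 0.5% DMSO. Data were double-referenced and DMSO-corrected. KD came from a linear curve fit.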

Experiment [6] is described as follows: Inhibition of influenza A virus RNA polymerase PB2 domain-mediated cap binding.

SMILES strings stand for the structures.

The IC50 is the concentration that gives 50% inhibition. Turning to `C[n+]1cn(C(C(=O)c2ccccc2)c2ccccc2)c2nc(N)nc([O-])c21` (stereo not given), the IC50 in experiment [1] was not below 200 µM; in experiment [2], 42 µM.

As to `C=CC[n+]1cn(CC(=O)c2ccc(O)c(C(N)=O)c2)c2nc(N)nc([O-])c21`, in experiment [3], the Activity was 0%. For the same compound, the IC50 was not below 200 µM in experiment [1] and 60 µM in experiment [2].

As for `CC(=O)Nc1nc([O-])c2c(n1)n(CC(=O)O)c[n+]2C`, the IC50 in experiment [1] and in experiment [2] was not below 200 µM throughout.

As to `C[n+]1cn(CC(=O)c2ccccc2)c2nc(N)nc([O-])c21`, the Activity in experiment [3] is reported as -2.3%. Further, the figures for the IC50 in experiment [1] and in experiment [2] were not below 200 µM and 13.7 µM, respectively.

As to `C[n+]1cn(CC(=O)c2ccc3ccccc3c2)c2nc(N)nc([O-])c21`, the Activity in experiment [3] was -3.2%. The IC50 in experiment [1] was not below 200 µM; in experiment [2], 7.6 µM.

With `C[n+]1cn(CCC(=O)O)c2nc(N)nc([O-])c21`, the IC50 in experiment [1] and in experiment [2] was not below 200 µM each time.

Take `C[n+]1cn(-c2ccccc2)c2nc(N)nc([O-])c21`: the IC50 in experiment [1] was not below 200 µM; in experiment [2], 140 µM.

As to `CC[n+]1cn(CC(=O)c2ccc(O)c(C(N)=O)c2)c2nc(N)nc([O-])c21`, in experiment [3], the Activity amounted to 0.3%. Also, the IC50 is not below 200 µM in experiment [1] and 3.6 µM in experiment [2].

For the compound `C[n+]1cn(CCCCC(=O)O)c2nc(NCCCCC(=O)O)nc([O-])c21`, in experiment [3], the Activity is listed as -3.3%. This compound also registered an RU in experiment [4] of 17.5. Besides, the IC50 is not below 200 µM in experiment [1] and 5.3 µM in experiment [2].

As for `C[n+]1cn(CC(=O)N[C@H](Cc2ccccc2)C(=O)O)c2nc(NCCCCC(=O)O)nc([O-])c21`, the IC50 was not below 200 µM in experiment [1] and 53 µM in experiment [2].

Take `C[n+]1cn(CC(=O)Nc2cc(C(=O)O)cc(C(=O)O)c2)c2nc(N)nc([O-])c21`: the IC50 in experiment [1] and in experiment [2] was not below 200 µM in each case.

As to `C[n+]1cn(CCCC(=O)O)c2nc(NCCCC(=O)O)nc([O-])c21`, the IC50 was not below 200 µM in experiment [1] and 141 µM in experiment [2].

Turning to `COc1ccc(-n2c[n+](C)c3c([O-])nc(N)nc32)cc1OC`, the IC50 in experiment [1] was not below 200 µM; in experiment [2] it was 50 µM.

`C[n+]1cn(CC(=O)c2ccc3c(c2)NC(=O)CO3)c2nc(N)nc([O-])c21`: the half-maximal inhibitory concentration (IC50) is not below 200 µM in experiment [1] and 23 µM in experiment [2].

Turning to `C[n+]1cn(CC(=O)N[C@H](Cc2ccccc2)C(=O)O)c2nc(N)nc([O-])c21`, the IC50 in experiment [1] is not below 200 µM; in experiment [2], 65 µM.

As to `C[n+]1cn(CC(=O)N[C@@H](Cc2ccc(O)cc2)C(=O)O)c2nc(N)nc([O-])c21`, the IC50 in experiment [1] is not below 200 µM; in experiment [2], 80 µM.

`C[n+]1cn(CC(=O)O)c2nc(NCCCCC(=O)O)nc([O-])c21`: the IC50 was not below 200 µM in experiment [1] and 95 µM in experiment [2].

With `C[n+]1cn(CCCCC(=O)O)c2nc(N)nc([O-])c21`, the IC50 in experiment [1] and in experiment [2] was not below 200 µM in each case.

In the case of `Nc1nc2c(ncn2CC(=O)c2ccc(O)c(C(=O)O)c2)c(=O)[nH]1`, the Activity in experiment [3] is 1.1%. Moreover, the RU in experiment [4] was 22.6. Besides, the results for the IC50 in experiment [1] and in experiment [2] were 4.8 µM and 5.6 µM, respectively.

On to `C[n+]1cn(CC(=O)c2ccc(O)c(C(=O)O)c2)c2nc(N)nc([O-])c21`, for which the IC50 in experiment [1] was determined as 2.2 µM; in experiment [2] it was 0.6 µM.

The term Kd denotes the concentration at which binding is half-saturated. With `C[n+]1cn(CC(=O)c2ccc(O)c(C(N)=O)c2)c2nc(N)nc([O-])c21`, in experiment [3], the Activity is given as -0.2%. In addition, the Kd in experiment [5] worked out at 13 µM. The same compound gave an RU in experiment [4] of 85.8. Besides, the IC50 in experiment [1] was not below 200 µM; in experiment [2], 7.5 µM.

In the case of `C[n+]1cn(CC(=O)NCC(=O)O)c2nc(N)nc([O-])c21`, the IC50 in experiment [1] and in experiment [2] was not below 200 µM each time.

Take `C[n+]1cn(CC(=O)N[C@@H](CC(=O)O)C(=O)O)c2nc(N)nc([O-])c21`: the IC50 worked out at 124 µM in experiment [1] and 33 µM in experiment [2].

As to `C[n+]1cn(CCCCCC(=O)O)c2nc(N)nc([O-])c21`, the IC50 in experiment [1] and in experiment [2] was not below 200 µM each time.

Consider `C[n+]1cn(-c2cccc(C(=O)O)c2)c2nc(N)nc([O-])c21`, for which the IC50 was not below 200 µM in experiment [1] and 44 µM in experiment [2].

Turning to `CC(=O)Nc1nc([O-])c2c(n1)n(CC(=O)c1ccc(O)c(C(N)=O)c1)c[n+]2C`, the results for the IC50 in experiment [1] and in experiment [2] were not below 200 µM and 129 µM, respectively.

Take `CC(C(=O)c1ccccc1)n1c[n+](C)c2c([O-])nc(N)nc21` (stereo not given): the IC50 in experiment [1] is not below 200 µM; in experiment [2] it was 65 µM.

In the case of `NC(=O)c1cc(C(=O)Cn2c[n+](Cc3ccccc3)c3c([O-])nc(N)nc32)ccc1O`, the results for the IC50 in experiment [1] and in experiment [2] were not below 200 µM and 195 µM, respectively.

`C[n+]1cn(CC(=O)N[C@@H](Cc2ccccc2)C(=O)O)c2nc(N)nc([O-])c21`: the IC50 in experiment [1] was not below 200 µM; in experiment [2], 88 µM.

On to `C[n+]1cn(CC(=O)N[C@H](CC(=O)O)C(=O)O)c2nc(N)nc([O-])c21`, for which the IC50 in experiment [1] is not below 200 µM; in experiment [2], 91 µM.

`C[n+]1cn(CC(=O)O)c2nc(N)nc([O-])c21`: the IC50 in experiment [1] and in experiment [2] was not below 200 µM each time.

`C[n+]1cn(CCCC(=O)O)c2nc(N)nc([O-])c21`: the IC50 in experiment [1] and in experiment [2] was not below 200 µM in each case.

Regarding `Nc1nc2c(c(=O)[nH]1)[n+](Cc1ccccc1)cn2CCCCO`, the figures for the IC50 in experiment [1], in experiment [2] and in experiment [6] were not below 200 µM, not below 200 µM and 45 µM, respectively.

As to `C[n+]1cn(CC(=O)O)c2nc(NCC(=O)O)nc([O-])c21`, the results for the IC50 in experiment [1] and in experiment [2] were not below 200 µM and 44 µM, respectively.

Take `C[n+]1cn(CC(=O)N[C@@H](CCC(=O)O)C(=O)O)c2nc(N)nc([O-])c21`: in experiment [3], the Activity is recorded as -1.8%. The compound also showed an RU in experiment [4] of 13.8. Moreover, the results for the IC50 in experiment [1] and in experiment [2] were not below 200 µM and 45 µM, respectively.

As for `NC(=O)c1cc(C(=O)Cn2cnc3c(=O)[nH]c(N)nc32)ccc1O`, the Activity in experiment [3] is on record as -0.5%. This compound also had an RU in experiment [4] of 20.4. For the same compound, the IC50 was determined as 141 µM in experiment [1] and 49 µM in experiment [2].

Consider `C[n+]1cn(-c2ccc(C(=O)O)cc2)c2nc(N)nc([O-])c21`, for which the IC50 in experiment [1] is not below 200 µM; in experiment [2], 181 µM.
